Assays:
K562 = assay: Antiproliferative activity against human K562 cell line; assay type: functional, cell-based
Tubulin = Tubulin (Sus scrofa, UniProt P02554+P02550); assay: Inhibition of tubulin polymerization in porcine brain
[1] = Antiproliferative activity against KB/HeLa cells by XTT assay after 48 hrs; assay type: functional, cell-based; details: Homo sapiens
How it was run: (§1)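 Tumour cell lines were seeded at 1 × 10^3 to 8 × 10^4 cells/well for logarithmic growth and exposed to a concentration series for 48 h. Proliferation was read as cellular metabolic activity by XTT. IC50 came from dose-response curves by nonlinear regression, with at least two replicates.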

SK-OV-3 = assay: Antiproliferative activity against SKOV3 cells by XTT assay after 48 hrs; assay type: functional, cell-based; details: Homo sapiens, SK-OV-3, 48 h; how it was run: as §1
SF-268 = assay: Antiproliferative activity against SF268 cells by XTT assay after 48 hrs; assay type: functional, cell-based; details: Homo sapiens, SF-268, 48 h; how it was run: as §1
NCI-H460 = assay: Antiproliferative activity against NCI-H460 cells by XTT assay after 48 hrs; assay type: functional, cell-based; details: Homo sapiens, NCI-H460, 48 h; how it was run: as §1
RKO [2] = assay: Antiproliferative activity against RKO cells with ectopic-induced p27kip1-expression by XTT assay after 48 hrs; assay type: functional, cell-based; details: Homo sapiens
How it was run: (§2)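 RKO colon adenocarcinoma cells carry an ecdysone-inducible p27kip1 vector. On day 1 they were plated with 3 µM ponasterone A (induced, 2 × 10^4 cells/well) or without it (not induced, 6 × 10^3 cells/well) and held 24 h at 37 °C. Compound or DMSO control was then added for 48 h at 37 °C, followed by a standard XTT read-out.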

RKO [3] = assay: Antiproliferative activity against RKO cells by XTT assay after 48 hrs; assay type: functional, cell-based; details: Homo sapiens; how it was run: as §2
MDR = assay: Antiproliferative activity against LT12 MDR cells by XTT assay after 48 hrs; assay type: functional, cell-based; details: Rattus norvegicus; how it was run: as §1
L1210 = assay: Antiproliferative activity against L1210 VCR cells by XTT assay after 48 hrs; assay type: functional, cell-based; details: Mus musculus, L1210, 48 h; how it was run: as §1
P388 [4] = assay: Antiproliferative activity against P388 cells by XTT assay after 48 hrs; assay type: functional, cell-based; details: Mus musculus, P388, 48 h; how it was run: as §1
P388 [5] = assay: Antiproliferative activity against P388 ADR cells by XTT assay after 48 hrs; assay type: functional, cell-based; details: Mus musculus, P388, 48 h; how it was run: as §1
cells = details: Rattus norvegicus, LT12, 48 h
[6] = Cell cycle arrest in KB/HeLa cells by accumulation at S phase at 31.6 nM; assay type: functional, cell-based; details: Homo sapiens
How it was run: (§3)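 Subconfluent KB/HeLa cells were treated with a concentration series for 24 h at 37 °C, then detached and fixed in 70% ethanol. DNA was stained with propidium iodide alongside RNase digestion and measured by flow cytometry. Phase fractions came from cell-cycle modelling software, and IC50 from nonlinear regression.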

[7] = Cell cycle arrest in KB/HeLa cells by accumulation at S phase at 100 nM; assay type: functional, cell-based; details: Homo sapiens; how it was run: as §3
[8] = Cell cycle arrest in KB/HeLa cells by accumulation at S phase at 316 nM; assay type: functional, cell-based; details: Homo sapiens; how it was run: as §3
[9] = Cell cycle arrest in KB/HeLa cells by accumulation at G2/M phase at 1 nM; assay type: functional, cell-based; details: Homo sapiens; how it was run: as §3
[10] = Cell cycle arrest in KB/HeLa cells by accumulation at G2/M phase at 3.16 nM; assay type: functional, cell-based; details: Homo sapiens
[11] = Cell cycle arrest in KB/HeLa cells by accumulation at G2/M phase at 10 nM; assay type: functional, cell-based; details: Homo sapiens; how it was run: as §3
[12] = Cell cycle arrest in KB/HeLa cells by accumulation at G2/M phase at 31.6 nM; assay type: functional, cell-based; details: Homo sapiens; how it was run: as §3
[13] = Cell cycle arrest in KB/HeLa cells by accumulation at G2/M phase at 100 nM; assay type: functional, cell-based; details: Homo sapiens; how it was run: as §3
[14] = Cell cycle arrest in KB/HeLa cells by accumulation at G2/M phase at 316 nM; assay type: functional, cell-based; details: Homo sapiens; how it was run: as §3
[15] = Cell cycle arrest in KB/HeLa cells by accumulation at G1 phase at 1 nM; assay type: functional, cell-based; details: Homo sapiens; how it was run: as §3
[16] = Cell cycle arrest in KB/HeLa cells by accumulation at G1 phase at 3.16 nM; assay type: functional, cell-based; details: Homo sapiens; how it was run: as §3
[17] = Cell cycle arrest in KB/HeLa cells by accumulation at G1 phase at 10 nM; assay type: functional, cell-based; details: Homo sapiens; how it was run: as §3
[18] = Cell cycle arrest in KB/HeLa cells by accumulation at G1 phase at 31.6 nM; assay type: functional, cell-based; details: Homo sapiens; how it was run: as §3
[19] = Cell cycle arrest in KB/HeLa cells by accumulation at G1 phase at 100 nM; assay type: functional, cell-based; details: Homo sapiens; how it was run: as §3
[20] = Cell cycle arrest in KB/HeLa cells by accumulation at G1 phase at 316 nM; assay type: functional, cell-based; details: Homo sapiens; how it was run: as §3
[21] = Cell cycle arrest in KB/HeLa cells by accumulation at G2/M phase; assay type: functional, cell-based; details: Homo sapiens; how it was run: as §3
[22] = Cell cycle arrest in KB/HeLa cells by accumulation at S phase at 1 nM; assay type: functional, cell-based; details: Homo sapiens; how it was run: as §3
[23] = Cell cycle arrest in KB/HeLa cells by accumulation at S phase at 3.16 nM; assay type: functional, cell-based; details: Homo sapiens; how it was run: as §3
[24] = Cell cycle arrest in KB/HeLa cells by accumulation at S phase at 10 nM; assay type: functional, cell-based; details: Homo sapiens; how it was run: as §3

SMILES: O=C1c2ccccc2/C(=C/c2cc(Cl)cc(Cl)c2)c2sccc21
- IC50 (K562): 420 nM

SMILES: COc1ccc(COc2c3ccccc3cc3sccc23)cc1
- IC50 (K562): 250 nM
- IC50 (Tubulin): 1520 nM
- IC50 [1]: 470 nM
- IC50 (SK-OV-3): 270 nM
- IC50 (SF-268): 430 nM
- IC50 (NCI-H460): 980 nM
- IC50 (RKO [2]): > 9000 nM
- IC50 (RKO [3]): 280 nM

SMILES: CC[C@]1(O)C[C@@H]2CN(CCc3c([nH]c4ccccc34)[C@@](C(=O)OC)(c3cc4c(cc3OC)N(C)[C@H]3[C@@](O)(C(N)=O)[C@H](O)[C@]5(CC)C=CCN6CC[C@]43[C@@H]65)C2)C1 [VINDESINE]
- IC50 (MDR): 260 nM
- IC50 (L1210): > 5000 nM
- IC50 (P388 [4]): 10 nM
- IC50 (P388 [5]): 1100 nM
- IC50 (cells): 1 nM

SMILES: CC(=O)O[C@H]1C(=O)[C@@]2(C)[C@H]([C@H](OC(=O)c3ccccc3)[C@]3(O)C[C@H](OC(=O)[C@H](O)[C@@H](NC(=O)c4ccccc4)c4ccccc4)C(C)=C1C3(C)C)[C@]1(OC(C)=O)CO[C@@H]1C[C@@H]2O [PACLITAXEL]
- Activity [6]: 49.9%
- Activity [7]: 11%
- Activity [8]: 8.9%
- Activity [9]: 10.1%
- Activity [10]: 9.4%
- Activity [11]: 8.5%
- Activity [12]: 19%
- Activity [13]: 87.8%
- Activity [14]: 90.8%
- Activity [15]: 63.2%
- Activity [16]: 63.6%
- Activity [17]: 64.8%
- Activity [18]: 31.1%
- Activity [19]: 1.2%
- Activity [20]: 0.3%
- EC50 [21]: 49 nM
- IC50 [1]: 10 nM
- IC50 (RKO [2]): > 3000 nM
- IC50 (MDR): 400 nM
- IC50 (L1210): > 5000 nM
- IC50 (P388 [4]): 40 nM
- IC50 (P388 [5]): > 5000 nM
- Activity [22]: 26.7%
- Activity [23]: 27%
- Activity [24]: 26.6%

SMILES: COc1ccc(CC(=O)Oc2c3ccccc3cc3sccc23)cc1
- IC50 (K562): 15000 nM
- IC50 (Tubulin): > 10000 nM

SMILES: COc1ccc(CCOc2c3ccccc3cc3sccc23)cc1
- IC50 (K562): 5300 nM
- IC50 (Tubulin): > 10000 nM

SMILES: O=C1c2ccccc2/C(=C/c2c[nH]c3ccccc23)c2sccc21
- IC50 (K562): 720 nM
- IC50 (Tubulin): 2800 nM

SMILES: COc1ccc(CCC(=O)Oc2c3ccccc3cc3sccc23)cc1
- IC50 (K562): > 90000 nM

SMILES: COc1ccc2[nH]cc(/C=C3/c4ccccc4C(=O)c4ccsc43)c2c1
- IC50 (K562): 240 nM

SMILES: O=C1c2ccccc2/C(=C/c2ccc(O)c(O)c2)c2sccc21
- IC50 (K562): 270 nM

SMILES: Cn1cc(/C=C2/c3ccccc3C(=O)c3ccsc32)c2ccccc21
- IC50 (K562): 250 nM

SMILES: COc1ccc(COc2c3ccccc3cc3sccc23)cc1OC
- IC50 (K562): 900 nM
- IC50 (Tubulin): 3980 nM

SMILES: O=C1c2ccccc2/C(=C/c2cccs2)c2sccc21
- IC50 (K562): 390 nM
- IC50 (Tubulin): 1340 nM

SMILES: COc1cc(/C=C2/c3ccccc3C(=O)c3ccsc32)cc(OC)c1OC
- IC50 (K562): 600 nM
- IC50 (Tubulin): 7400 nM

SMILES: O=C1c2ccccc2Cc2sccc21
- IC50 (K562): 7000 nM

SMILES: COc1ccc(C(=O)Oc2c3ccccc3cc3sccc23)cc1
- IC50 (K562): > 90000 nM
- IC50 (Tubulin): > 10000 nM
